Test results from ChEMBL document CHEMBL4765453, “Phenanthrolinic analogs of quinolones show antibacterial activity against M. tuberculosis” (Eur J Med Chem, 2020).
Values after ≈ are worked out from the molar mass of the structure shown.

Legend:
[1] = system: Mycobacterium tuberculosis; test: Antitubercular activity against Mycobacterium tuberculosis H37Rv measured after 7 days by resazurin microtiter assay; format: functional; conditions: 168 h, time 7 day
Outline: (§1)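 Resazurin microtiter assay with two-fold drug dilutions in complete 7H9 broth. Exponential-phase cells are diluted to a final OD600 of 0.005 in 7H9 without Tween. Incubation is 7 days at 37°C, then 0.01% resazurin is added and plates are held 24 h more. MIC is the lowest concentration preventing the blue-to-pink change. Each MIC is determined three times in duplicate experiments.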

[2] = system: Mycobacterium tuberculosis; test: Antitubercular activity against Mycobacterium tuberculosis H37Rv infected in human macrophages assessed as intracellular bacterial load at 0.5 MIC measured after 6 days (reference value: 5.57 to 6.43 logCFU/ml); format: functional, Macrophage; conditions: time 6 day
[3] = system: Mycobacterium tuberculosis; test: Antitubercular activity against Mycobacterium tuberculosis H37Rv infected in human macrophages assessed as intracellular bacterial load at MIC measured after 6 days (reference value: 5.57 to 6.43 logCFU/ml); format: functional, Macrophage; conditions: time 6 day
[4] = system: Mycobacterium tuberculosis; test: Antitubercular activity against Mycobacterium tuberculosis H37Rv infected in human macrophages assessed as intracellular bacterial load at 2 times MIC measured after 6 days (reference value: 5.57 to 6.43 logCFU/ml); format: functional, Macrophage; conditions: time 6 day
[5] = system: Mycobacterium tuberculosis; test: Antitubercular activity against Mycobacterium tuberculosis H37Rv infected in human macrophages assessed as intracellular bacterial load at 4 times MIC measured after 6 days (reference value: 5.57 to 6.43 logCFU/ml); format: functional, Macrophage; conditions: time 6 day
[6] = system: Mycobacterium tuberculosis; test: Antitubercular activity against Mycobacterium tuberculosis XDR measured after 7 days by resazurin microtiter assay; format: functional; conditions: 168 h, time 7 day; outline: as §1
[7] = Solubility of compound in water; format: physicochemical; conditions: buffer
[8] = system: Mycolicibacterium smegmatis; test: Antibacterial activity against Mycobacterium smegmatis measured after 7 days by resazurin microtiter assay; format: functional; conditions: 168 h, time 7 day; outline: as §1
Mycolicibacterium aurum = test: Antibacterial activity against Mycobacterium aurum measured after 7 days by resazurin microtiter assay; format: functional; conditions: 168 h, time 7 day; outline: as §1
Mycobacterium marinum = test: Antibacterial activity against Mycobacterium marinum measured after 7 days by resazurin microtiter assay; format: functional; conditions: 168 h, time 7 day; outline: as §1
Pseudomonas aeruginosa = test: Antibacterial activity against Pseudomonas aeruginosa measured after 7 days by resazurin microtiter assay; format: functional; conditions: 168 h, time 7 day
Acinetobacter baumannii = test: Antibacterial activity against Acinetobacter baumannii measured after 7 days by resazurin microtiter assay; format: functional; conditions: 168 h, time 7 day
Klebsiella aerogenes = test: Antibacterial activity against Enterobacter aerogenes measured after 7 days by resazurin microtiter assay; format: functional; conditions: 168 h, time 7 day
Enterobacter cloacae = test: Antibacterial activity against Enterobacter cloacae measured after 7 days by resazurin microtiter assay; format: functional; conditions: 168 h, time 7 day
Staphylococcus aureus = test: Antibacterial activity against Staphylococcus aureus measured after 7 days by resazurin microtiter assay; format: functional; conditions: 168 h, time 7 day
Klebsiella pneumoniae = test: Antibacterial activity against Klebsiella pneumoniae measured after 7 days by resazurin microtiter assay; format: functional; conditions: 168 h, time 7 day
Vero = test: Cytotoxicity against African green monkey Vero cells assessed as reduction in cell viability measured after 24 to 48 hrs by Celltiter-glo assay; format: cell-based, Chlorocebus sabaeus; conditions: Chlorocebus sabaeus, Vero
Outline: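 Vero cells are grown in DMEM with 10% FBS and seeded at 25000 cells/well. Compound is added at 1% final DMSO, with 24 and 48 h incubation. ATP is read by CellTiter-Glo luminescence. IC50 is the concentration giving a 50% drop in ATP signal versus the DMSO control.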

Macrophage = test: Cytotoxicity against human macrophages assessed as reduction in cell viability measured after 6 days by Celltiter-glo assay; format: cell-based; conditions: Homo sapiens, Macrophage, 144 h
Outline: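 Infected human macrophages, with or without drug, are incubated 6 days. Viability is checked by visual inspection and by CellTiter-Glo ATP luminescence.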

| SMILES | MIC90 [1] [µM] | solubility [7] | further results |
| --- | --- | --- | --- |
| COc1c(N2C[C@@H]3CCCN[C@@H]3C2)c(F)cc2c(=O)c(C(=O)O)cn(C3CC3)c12 [MOXIFLOXACIN] | 0.77 (≈ 0.309 µg/mL) | – | Activity [2]: 4.02 log10CFU/ml; Activity [3]: 3.77 log10CFU/ml; Activity [4]: 3.93 log10CFU/ml; Activity [5]: 2.54 log10CFU/ml; MIC90 [6]: 6.16 µM (≈ 2.47 µg/mL) |
| CCn1cc(C(=O)Nc2ccccc2)c(=O)c2ccc3cccnc3c21 | 312 (≈ 107 µg/mL) | Insoluble | – |
| CCn1cc(C(=O)O)c(=O)c2ccc(C)nc21 [NALIDIXIC ACID] | – | – | MIC [1]: > 50 µM |
| CCn1cc(C(=O)NN)c(=O)c2cc([N+](=O)[O-])c3cccnc3c21 | 9.84 (≈ 3.22 µg/mL) | Insoluble | – |
| CCOC(=O)c1cn(C)c2c(cc([N+](=O)[O-])c3cccnc32)c1=O | 1.21 (≈ 0.396 µg/mL) | Insoluble | MIC90 [8]: > 100 µM; MIC90 (Mycolicibacterium aurum): > 100 µM; MIC90 (Mycobacterium marinum): 0.15 µM (≈ 0.0491 µg/mL); MIC90 (Pseudomonas aeruginosa): > 100 µM; MIC90 (Acinetobacter baumannii): > 100 µM; MIC90 (Klebsiella aerogenes): 309 µM (≈ 101 µg/mL); MIC90 (Enterobacter cloacae): > 275 µM; MIC90 (Staphylococcus aureus): > 275 µM; MIC90 (Klebsiella pneumoniae): > 275 µM; IC50 (Vero): > 50 µg/mL; IC50 (Macrophage): > 50 µg/mL; Activity [2]: 4.22 log10CFU/ml; Activity [3]: 3.63 log10CFU/ml; Activity [4]: 3.45 log10CFU/ml; Activity [5]: 3.06 log10CFU/ml; MIC90 [6]: 1.21 µM (≈ 0.396 µg/mL) |
| CCOC(=O)c1cn(CC)c2c(ccc3cccnc32)c1=O | 170 (≈ 50.3 µg/mL) | Insoluble | – |
| CCn1cc(C(=O)O)c(=O)c2ccc3cccnc3c21 | 47.1 (≈ 12.6 µg/mL) | Insoluble | – |
| CCOC(=O)c1cn(CC)c2c(cc(N)c3cccnc32)c1=O | 41.9 (≈ 13 µg/mL) | Insoluble | – |
| CCOC(=O)c1cn(CC)c2c(cc(Cl)c3cccnc32)c1=O | 166 (≈ 55 µg/mL) | Insoluble | – |
| CCn1cc(C(N)=O)c(=O)c2cc([N+](=O)[O-])c3cccnc3c21 | 1.25 (≈ 0.39 µg/mL) | Insoluble | – |
| CCOC(=O)c1c[nH]c2c(ccc3ccc[n+]([O-])c32)c1=O | 204 (≈ 58 µg/mL) | Insoluble | – |
| CCOC(=O)c1c[nH]c2c(ccc3cccnc32)c1=O | 24 (≈ 6.44 µg/mL) | Insoluble | – |
| CCOC(=O)c1cn(C)c2c(cc(Cl)c3cccnc32)c1=O | 329 (≈ 104 µg/mL) | Insoluble | – |
| CO[C@H]1/C=C/O[C@@]2(C)Oc3c(C)c(O)c4c(O)c(c(/C=N/N5CCN(C)CC5)c(O)c4c3C2=O)NC(=O)/C(C)=C\C=C\[C@H](C)[C@H](O)[C@@H](C)[C@@H](O)[C@@H](C)[C@H](OC(C)=O)[C@@H]1C [RIFAMPIN] | 0.76 (≈ 0.625 µg/mL) | – | – |
| Cn1cc(C(=O)NN)c(=O)c2cc([N+](=O)[O-])c3cccnc3c21 | 20.8 (≈ 6.51 µg/mL) | Insoluble | – |
